GRIN3A LBD mod = binders of NR3A ligand-binding domain, primary screen, biophysical, differential scanning fluorimetry, uHTS. Glutamate receptor ionotropic, NMDA 3A (GRIN3A) ligand-binding domain. NR3A LBD differential scanning fluorimetry, Tm shift; 0% = protein alone, 100% = glycine-bound protein. Tm shift relative to glycine control, % at 25 µM. 340,000 compounds, 2.5% hits. AID 1259313, 2017;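 active = melting temperature shift of at least 10% of the positive control shift, at one fixed dose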
EBV gp42 inh = Epstein-Barr virus gp42 inhibitors, primary screen, biochemical, uHTS, fluorescence polarization. inhibition, % (tested at 21.74 µM). 220,000 compounds, 0.42% hits. Glycoprotein 42 (Epstein-Barr virus (strain AG876)), Q1HVG2. Fluorescence polarization binding assay, mP read-out. AID 1085, 2008; in the data active = inhibition above about 50%
Target sequence (Q1HVG2 whole entry, looked up): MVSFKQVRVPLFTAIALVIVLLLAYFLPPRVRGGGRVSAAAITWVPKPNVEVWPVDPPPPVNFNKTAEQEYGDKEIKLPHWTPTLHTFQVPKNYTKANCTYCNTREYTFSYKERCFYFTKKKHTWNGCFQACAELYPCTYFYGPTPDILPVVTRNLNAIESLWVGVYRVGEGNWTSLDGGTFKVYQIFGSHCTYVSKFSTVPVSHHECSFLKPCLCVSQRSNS
CHOP inhibitor = inhibitors of CHOP promoter induction, primary screen, cell-based, unfolded protein response, luciferase reporter; 220,000 compounds, 3.8% hits; inhibition, % at 10 µM; CHO-K1 CHOP-promoter luciferase, tunicamycin-induced, 15-18 h;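 active = compounds that reduced the stress-induced luciferase reporter signal by more than about 70% of percent inhibition, limit read from the data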;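 note: 0% = tunicamycin plus vehicle and 100% = wells without tunicamycin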
MPTP inh = mitochondrial permeability transition pore inhibitors, primary screen, biochemical, isolated mouse mitochondria, absorbance; Ca2+ swelling absorbance, 30 min; inhibition, % at 10 µM; 360,000 compounds, 1.4% hits; AID 602449, 2012;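 active = inhibition of 50% or more, scaled per plate between neutral and stimulator controls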;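 note: 0% = DMSO wells given calcium and 100% = 1 mM EGTA wells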
Tb MetRS inh = T. brucei MetRS inhibitors, primary screen, biochemical, luminescence; methionyl-tRNA synthetase (Trypanosoma brucei brucei); purified T. brucei MetRS, ATP depletion, Kinase-Glo luminescence; inhibition, % at 11.9 µM; 360,000 compounds, 0.4% hits;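 active = inhibition above a per-plate cutoff of the control wells' mean inhibition plus 3 SD, cut at about 5.5% in these data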;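 note: 0% = DMSO wells median and 100% = median of wells with control inhibitor compound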
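Assay system: T. brucei methionyl-tRNA synthetase, purified | Medium: HEPES buffer with MgCl2, KCl, DTT, spermine, BSA, pyrophosphatase | Compound: 11.9 µM single point | Incubation: 15 min enzyme-compound preincubation, 2 h reaction, 10 min detection, 25 °C | Measured by: Kinase-Glo luciferase luminescence reporting remaining unconsumed ATP | Measure: % inhibition normalized to control-well medians | Replication: Singlicate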
WT yeast gro inh = growth inhibition of WT strain, primary screen, mitochondrial fusion inhibitor project, WT and mutant strains, chemical genetic; mitochondrial fusion phenotypic screen; inhibition, % at 10 µM; 190,000 compounds, 2.1% hits; AID 1362, 2008; in the data active = inhibition above about 58%; tested in S. cerevisiae
* = called active by the depositor; x = no result given. Most compounds without a hit are left out; they make up all but 6.4% or so of the library.

SMILES	GRIN3A LBD mod	EBV gp42 inh	CHOP inhibitor	MPTP inh	Tb MetRS inh	WT yeast gro inh
CC1=C(C(=O)Nc2ccccn2)C(c2ccc(Cl)cc2Cl)NC(=S)N1 (stereo not drawn)	0	-11	13	0	0	4
COc1ccc(OCC(=O)Nc2nc3c(s2)CCCC3)cc1	-1	x	x	-1	0	x
O=C(CSc1nc2ccccc2n1CCc1ccccc1)N1CCOCC1	-4	-23	4	-1	0	-3
Cc1ccc(-c2cc(C(=O)Nc3sc4c(c3C(=O)NCc3ccco3)CCC4)[nH]n2)c(O)c1	21*	-23	31	6	0	8
O=C(Cc1ccccc1)Nc1nnc(-c2ccccc2)o1	-1	x	x	-1	0	x
CS(=O)(=O)N(Cc1ccc(Cl)cc1)c1ccc(C(=O)N/N=C/c2cc3ccccc3nc2Cl)cc1	10*	-15	13	-1	1	7
CN(C)c1ccnc(N(Cc2ccccc2)Cc2ccccc2)c1C#N	4	-3	48	1	0	81*
Fc1ccc2c(c1)/C(=N/Nc1ccccn1)CCS2	-7	-6	41	1	-1	68*
CNc1nc2ccccc2n1/N=C/c1cccc(OC)c1OC	32*	-10	10	-1	0	5
COc1cccc(-c2nc(-c3ccc(NC(=O)c4ccncc4)cc3)no2)c1	24*	-3	30	39	0	-8
O=C(COC(=O)Cc1ccc(Br)cc1)NC1CCCCCC1	0	2	20	1	0	-3
CC1(C)N=C(SCC(=O)Nc2ccc(Cl)cc2Cl)C(c2ccccc2)=N1	1	8	76*	0	1	16
COc1ccc(C)cc1S(=O)(=O)N1CCC2(CC1)OCCN2S(=O)(=O)c1cccs1	16*	x	x	0	0	x
N=c1oc2cc(O)ccc2cc1C(=O)Nc1nc2ccccc2s1	1	54*	68	14	0	-10
COc1ccccc1NC(=O)Nc1nnc(CC(=O)Nc2ccccc2)s1	x	-4	38	x	x	7
O=C(CSc1ncnc2c1oc1ccccc12)Nc1nc2ccccc2s1	0	-20	48	3	0	-18
COc1cc(/C=C/C(=O)OCC(=O)NCc2ccco2)ccc1O	-5	x	x	0	0	x
O=[N+]([O-])c1cc(/C=N/O)ccc1Oc1cccc(Cl)c1	0	3	-1	1	0	72*
CCCOc1ccc(NC(=O)C2CC(=O)N/C(=N/N=C(C)/C=C/c3ccc(N(C)C)cc3)S2)cc1 (stereo not drawn)	-5	-52	72*	2	2	2
CCOC(=O)c1c(-c2ccc(C)o2)csc1NC(=O)CSc1nnnn1-c1ccccc1	2	-19	-14	-1	0	-15
CCC1CCCCN1Cc1nc2c(c(=O)n(C)c(=O)n2C)n1CCCc1ccccc1 (stereo not drawn)	-1	x	x	-1	-1	x
CCOC(=O)c1cnn(-c2nc(SC)nc3sc4c(c23)CCCC4)c1N	-1	10	24	1	1	55
CCN(CC)C(=O)Cn1cc(C(=O)C(=O)NCc2cccnc2)c2ccccc21	3	x	x	-2	0	x
Cc1cc(NC(=O)CSc2nc(CCC3CCCC3)nc3ccccc23)no1	-3	-7	53	0	2	-9
COc1ccc(-c2csc(NC(=O)c3ccccc3S(C)(=O)=O)n2)cc1	0	5	11	0	-1	7
SMILES	GRIN3A LBD mod	EBV gp42 inh	CHOP inhibitor	MPTP inh	Tb MetRS inh	WT yeast gro inh
O=C(Nc1ccccc1O)c1ccc(NS(=O)(=O)c2cccc3cccnc23)cc1	20*	-6	-8	-1	-1	-11
Clc1cccc(-c2ccc(-c3nc4ccccn4c3NCc3ccccc3)cc2)c1	20*	x	x	6	0	x
OCC1=C[C@@H](O)C2C=CO[C@@H](O[C@@H]3O[C@H](CO)[C@@H](O)[C@H](O)[C@H]3O)C12 (stereo partly drawn)	1	x	x	-1	0	x
Cc1ccc(C(=O)Nc2cccc3ccccc23)cc1	-2	x	x	-2	-1	x
Cc1ccc(Cn2c(=O)n(-c3ccccc3)c(=O)c3ccc(C(=O)NCc4ccco4)cc32)cc1	-1	-9	84*	-1	-1	-17
COc1ccc(C)cc1NS(=O)(=O)c1ccc2c(c1)N(C)CCO2	18*	x	x	0	-1	x
COc1cc(/C=C/c2nc3ccccc3c(=O)[nH]2)cc(Cl)c1O	27*	x	x	-1	1	x
CCC(C)[C@H]1CNC(=S)N1CCC12CC3CC(CC(C3)C1)C2 (stereo partly drawn)	-6	-6	80*	-2	0	x
COc1ccc(CCNc2nc(N3CCOCC3)nc(N3CCOCC3)n2)cc1OC	4	-9	10	-1	0	6
CC(OC(=O)C1=COCCO1)C(=O)NC(C)c1ccc(Cl)cc1Cl (stereo not drawn)	0	x	x	0	0	x
COc1ccc(C(=O)NNc2ccccc2)cc1OC	2	8	17	-2	0	44
S=C(NCc1ccc2[nH]c3c(c2c1)CCCC3)Nc1ccccc1	2	-1	42	0	-1	76*
Cc1c(Cl)cccc1NC(=O)Nc1cc(C(C)(C)C)nn1C	-1	-5	40	38	0	x
COc1ccc2cc(C(=O)Nc3ccc(Cl)cc3)sc(=O)c2c1OC	22*	-94	35	20	-1	9
CC(C)c1ccc(S(=O)(=O)/N=C2/C=CC(=O)c3ccccc32)cc1	x	-2	16	x	x	68*
COc1ccccc1C(=O)Nc1ccc(S(=O)(=O)Nc2nccs2)cc1	-1	x	x	-1	1	x
Cc1coc2c1C(=O)C(=O)c1c-2ccc2c1CCCC2(C)C	-10	-10	16	19	-2	73*
Cc1cccc(-c2nsc(SCC(=O)Nc3nccs3)n2)c1	0	3	87*	2	-2	1
c1ccc(Cc2nnc3sc(-c4ccncc4)nn23)cc1	3	-7	38	-1	0	-8

High-throughput results from PubChem.
